Laboratory results from ChEMBL document CHEMBL3596096, “Synthesis and biological evaluation of quinones derived from natural product komaroviquinone as anti-Trypanosoma cruzi agents” (Bioorg Med Chem Lett, 2015).
Active and inactive are the calls of the source. The rule behind the calls is not given here.

Assays:
Trypanosoma cruzi [1] = assay: Antitrypanosomal activity against trypomastigotes stage of Trypanosoma cruzi infected in human HT1080 cells assessed as inhibition of parasite growth at 10 uM after 24 hrs by microscopic analysis; format: functional, organism-based; details: HT-1080
Outline: (§1)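 Trypomastigotes suspended in DMEM and exposed 24 h to a single compound concentration, alongside vehicle (0.1% ethanol) control and benznidazole. Live parasites were counted microscopically. Values are the mean of four independent experiments, with significance versus control by two-tailed unpaired Student's t-test.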

Trypanosoma cruzi [2] = assay: Antitrypanosomal activity against trypomastigotes stage of Trypanosoma cruzi infected in human HT1080 cells assessed as inhibition of parasite growth after 24 hrs by microscopic analysis; format: functional, organism-based; details: HT-1080, 24 h
Outline: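 Trypomastigotes suspended in DMEM and incubated 24 h with a range of compound concentrations or vehicle (0.1% ethanol). Live parasites were counted microscopically, and the IC50 was determined from the concentration series.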

Trypanosoma cruzi [3] = assay: Antitrypanosomal activity against trypomastigotes stage of Trypanosoma cruzi infected in human HT1080 cells assessed as inhibition of parasite growth at 1 uM after 24 hrs by microscopic analysis; format: functional, organism-based; details: HT-1080; outline: as §1
HT-1080 = assay: Induction of reactive oxygen species formation in human HT1080 cells at 10 to 50 µM by fluorometric analysis; format: functional, cell-based
Outline: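 Intracellular ROS in host HT1080 cells was measured with an intracellular ROS assay kit, read out as fluorescence intensity (RFU). H2O2 and benznidazole were included for comparison.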

Compound	IC50 (Trypanosoma cruzi [2])	also measured
COC(=O)C[C@@H]1C(Cc2cc(OC)c(C(C)C)c(OC)c2OC)=CCCC1(C)C	–	growth inhibition (GI) (Trypanosoma cruzi [1]): inactive
COC1=C(C(C)C)C(=O)C=C(Cc2ccccc2)C1=O	> 10000 nM	–
COC1=C(C(C)C)C(=O)C=C(CN2C(=O)CCc3ccccc32)C1=O	2000 nM	–
COC1=C(C(C)C)C(=O)C=C(CN(C(=O)C2CCCCC2)C2CCCCC2)C1=O	2400 nM	–
COC1=C(C(C)C)C(=O)C(C(C)(C)O)=C(C)C1=O	–	growth inhibition (GI) (Trypanosoma cruzi [1]): Active; growth inhibition (GI) (Trypanosoma cruzi [3]): Active
COC1=C(C(C)C)C(=O)C=C(CN(C)C(=O)c2ccccc2)C1=O	> 10000 nM	–
COC1=C(C(C)C)C(=O)C=C(Cn2cncn2)C1=O	9800 nM	–
COC1=C(C(C)C)C(=O)C=C(Cn2cnc([N+](=O)[O-])c2)C1=O	> 10000 nM	–
COC1=C(C(C)C)C(=O)C=C(CC(O)(Cn2cncn2)c2ccc(F)cc2F)C1=O (centres undefined)	540 nM	Activity (HT-1080): Active
COC1=C(C(C)C)C(=O)C=C(CC2(O)CCCCC2)C1=O	590 nM	–
COC1=C(C(C)C)C(=O)C=C(CN(C)C(=O)C2CCCCC2)C1=O	1100 nM	–
COC1=C(C(C)C)C(=O)C=C(COC(Cn2cncn2)c2ccc(F)cc2F)C1=O (centres undefined)	300 nM	–
COC1=C(C(C)C)C(=O)C=C(CNC(=O)C2CCCCC2)C1=O	330 nM	–
COc1c2c(c(OC)c(C(C)C)c1OC)C1(O)C[C@H]3C(C)(C)CCC[C@@]3(C2)O1	–	growth inhibition (GI) (Trypanosoma cruzi [1]): inactive
COC1=C(C(C)C)C(=O)C=C(C[C@@]23CCCC(C)(C)[C@@H]2CC(=O)O3)C1=O	–	growth inhibition (GI) (Trypanosoma cruzi [1]): Active; growth inhibition (GI) (Trypanosoma cruzi [3]): Active
COC1=C(C(C)C)C(=O)C=C(COC(C)C)C1=O	> 10000 nM	–
COC1=C(C(C)C)C(=O)C=C(COc2cccnc2)C1=O	> 10000 nM	–
COc1c(C[C@@]23CCCC(C)(C)[C@@H]2CC(=O)O3)c(I)c(OC)c(C(C)C)c1OC	–	growth inhibition (GI) (Trypanosoma cruzi [1]): inactive
CCCCCCCC1=CC(=O)C(C(C)C)=C(OC)C1=O	> 10000 nM	–
COC1=C(C(C)C)C(=O)C=C(CC2CCCCC2)C1=O	> 10000 nM	–
COc1cc(C[C@@]23CCCC(C)(C)[C@@H]2CC(=O)O3)c(OC)c(OC)c1C(C)C	–	growth inhibition (GI) (Trypanosoma cruzi [1]): inactive
COC1=C(C(C)C)C(=O)C2=C(C[C@@]34CCCC(C)(C)[C@@H]3C[C@]2(O)O4)C1=O [KOMAROVIQUINONE]	250 nM	Activity (HT-1080): Active; growth inhibition (GI) (Trypanosoma cruzi [1]): Active; growth inhibition (GI) (Trypanosoma cruzi [3]): Active
COC1=C(C(C)C)C(=O)C=C(COC2CCCCC2)C1=O	> 10000 nM	–
COC1=C(C(C)C)C(=O)C=C(CC(C)(C)O)C1=O	> 10000 nM	–
O=C(Cn1ccnc1[N+](=O)[O-])NCc1ccccc1 [BENZNIDAZOLE]	6800 nM	Activity (HT-1080): Active
COC1=C(C(C)C)C(=O)C=C(COc2ccccc2)C1=O	> 10000 nM	–
COC1=C(C(C)C)C(=O)C=C(CN2CCCC2=O)C1=O	> 10000 nM	–
